Fewer inactive variants are shown than the library holds.
B1: tRNA (parent)
chain: GUUCCGUUGGCGUAAUGGUAACGCGUCUCCCUCCUAAGGAGAAGACUGCGGGUUCGAGUCCCGUACGGAACG

Variants of: B1
Assay: yeast fitness relative to wild type (ratio to wild type); higher = fitter; tRNA-Arg(CCU), competitive growth, 37 C, YPD
Outline: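 The tRNA-Arg(CCU) gene variants were made by chemical synthesis with a 3% per-site mutation rate at 69 sites and inserted at the native genomic locus of Saccharomyces cerevisiae. After pooling, the strains were competed in YPD at 37°C for 24 hours in six parallel replicates. Gene amplicons from the start population and each end population were read by 100-nucleotide paired-end sequencing, and Darwinian fitness relative to wild type was taken from genotype frequency changes. Genotypes needed ≥ 100 starting reads, and estimates < 0.5 were set to 0.5.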

Variant	yeast fitness
C29U A65C A69C	≤ 0.5
C29G C60U	0.576
C29G A37U C46U	≤ 0.5
C29G C60U G67A A69U	0.588
C29G G44C C49A U64C	≤ 0.5
C29U G38C C46A	≤ 0.5
C29U C66U	0.796
C29U C66A	0.591
C29U A43C G63A	0.699
C29G G56C	≤ 0.5
C29A A57G U64A	≤ 0.5
C29A A42U	0.632
C29G A37U U59C C66G	0.687
C29A C34G A42C C49G G68A	≤ 0.5
C29U C33A C34U C46G	≤ 0.5
C29G C60A G67A	≤ 0.5
C29A C66U	0.627
C29U C30A A65U	≤ 0.5
C29A C60A	0.616
C29U A45U A65C	0.544
C29A A36U A40U C55U G56A U59C	≤ 0.5

Variant	yeast fitness
C29G U35G A42G C61U	≤ 0.5
C29G U32C C61G C66G	≤ 0.5
C29A C49A A70G	≤ 0.5
C29G U35A A36C C62A	≤ 0.5
C29U C31A G44A	0.885
C29G C49G A57G	0.6
C29G C49A	0.664
C29U C33A G38C	0.638
C29U C33A G38A	≤ 0.5
C29G U32C A70C	0.555
C29G A43G U64C	≤ 0.5
C29G C49A A70G	≤ 0.5
C29G C49A A70C	0.538
C29G C46U C66U	0.606
C29U C30U A43U A65U	0.588
C29U A57C	0.611
C29G C49G G56A	≤ 0.5
C29U A69C	0.939
C29G A69G	≤ 0.5
C29A G50C U64C	≤ 0.5
C29G A36G G38A A45G	≤ 0.5

Variant	yeast fitness
C29U C33A G38A G58C A65U	≤ 0.5
C29U C34U G41A G67A A70U	≤ 0.5
C29G U35A A36C G68A	≤ 0.5
C29G A40U G50C	0.636
C29G U35A U64C	≤ 0.5
C29U C31A G38C	≤ 0.5
C29U C33G G44C U64C	≤ 0.5
C29A C62U	0.723
C29G A40U G67C	0.517
C29G A65U A70G	0.506
C29A A69C	0.679
C29A A69U	0.756
C29A C49A C62A C66U	≤ 0.5
C29G C46U A57G C61U	≤ 0.5
C29A U35A G56A G63A	0.525
C29G U47G A57G A69U	≤ 0.5
C29G C33U G68A	≤ 0.5
C29U A43G C66U	0.598
C29U C55U	0.636
C29A C33G U35C C49U A57C C60A	0.644
C29A A70U	0.891

Variant	yeast fitness
C29A A70C	0.635
C29U A43C G50C C60A	0.634
C29A A36C G51A U53C U64C A65U	≤ 0.5
C29U C31U	0.846
C29G G41A A57G	≤ 0.5
C29G A36U C49U C60U	≤ 0.5
C29G G44A G58C	≤ 0.5
C29U C31U U54G A65C G67A	0.549
C29G A37C G63A	≤ 0.5
C29G A40U C66U	≤ 0.5
C29U A36U A57G G58A	≤ 0.5
C29G G48A U59C	≤ 0.5
C29U C30A U59G	≤ 0.5
C29A C30U	0.689
C29U A37G G48C G67C	≤ 0.5
C29G A57C C66G	≤ 0.5
C29G C30U C46U G48A G56A C61U C62G	≤ 0.5
C29U C46G G51A	0.543
C29G C31A U47A U59A C60U C62G C66U	≤ 0.5
C29G C30U A65G	≤ 0.5

Source: the RNAGym collection of RNA variant scans (doi:10.1126/science.aae0568)
